The results in this text go back to ChEMBL document CHEMBL4152327, “Homopiperazine-rhodamine B adducts of triterpenoic acids are strong mitocans” (Eur J Med Chem, 2018).

One data set deals with NIH3T3. The data set can be described thus: Cytotoxicity against mouse NIH/3T3 cells after 96 hrs by SRB assay. The class given is cell-based. As to conditions: NIH3T3, 96 h. Put shortly:
(§1)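 SRB assay; cells exposed to compound for 96 h. EC50 in µM averaged from three independent experiments, each in triplicate, with 95% confidence interval and mean ± standard mean error. Assay cut-off 30 µM.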

The subject of another data set is MCF7. The data set can be described thus: Cytotoxicity against human MCF7 cells after 96 hrs by SRB assay. Type of data set: functional, cell-based. As to conditions: MCF7, 96 h. Put shortly: as §1
(The SRB assay estimates cell density from bound dye.)

The test system of a further data set is A-375. Description: Cytotoxicity against human A375 cells after 96 hrs by SRB assay. Type of data set: functional, cell-based. The note with it: A-375, 96 h. Put shortly:
as §1

Another data set concerns HT-29. Description: Cytotoxicity against human HT-29 cells after 96 hrs by SRB assay. The class given is functional, cell-based. The note with it: HT-29, 96 h. Put shortly:
as §1

The next data set has as its system A2780. The data set can be described thus: Cytotoxicity against human A2780 cells after 96 hrs by SRB assay. Type of data set: functional, cell-based. The note with it: A2780, 96 h. Put shortly:
as §1

A further data set relates to SW-1736. The data set can be described thus: Cytotoxicity against human SW1736 cells after 96 hrs by SRB assay. Type of data set: functional, cell-based. The note with it: SW-1736, 96 h. Put shortly:
as §1

The nature of data set [1]: Selectivity index, ratio of EC50 for mouse NIH/3T3 cells to EC50 for human A2780 cells. The note with it: NIH/3T3 cells and A2780 cells, read-out: Ratio EC50. The class given is toxicity.
A short description of data set [2]: Drug uptake in mitochondria of human A2780 cells at 100 nM after 24 hrs by rhodamine 123 staining-based fluorescence microscopic method. Type of data set: ADME. As to conditions: a2780, 24 h, 0.1 µM. Put shortly:
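A2780 cells, about 1·10^6 per 25 cm² flask, grown 24 h, then given fresh medium containing compound for 24 h (blank medium as control). Cells collected, centrifuged at 1200 rpm and 4 °C, washed in PBS, then mixed with Hoechst 33342/Rhodamine 123 solution (10 µg/ml). Incubated 30 min at 37 °C in the dark, washed, and viewed by epifluorescence microscopy.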

With `CC(=O)O[C@@H]1CC[C@@]2(C)[C@@H](CC[C@]3(C)[C@@H]2C(=O)C=C2[C@@H]4[C@@H](C)[C@H](C)CC[C@]4(C)CC[C@]23C)[C@@]1(C)C(=O)N1CCCNCC1`, the EC50 (usually the concentration at which the effect is half-maximal) in the data set with NIH3T3 was determined as 900 nM; in the data set on MCF7, 2410 nM; with A-375, 3210 nM; in the data set on HT-29, 1990 nM; with A2780, 2850 nM.
Take `C=C(C)[C@@H]1CC[C@]2(C(=O)N3CCCNCC3)CC[C@]3(C)[C@H](CC[C@@H]4[C@@]5(C)CC[C@H](OC(C)=O)C(C)(C)[C@@H]5CC[C@]43C)[C@@H]12`: the EC50 in the data set on NIH3T3 was determined as 1050 nM; with MCF7 it was 1520 nM; with SW-1736 it was 1840 nM; in the data set on HT-29 it was 1470 nM; with A2780 it was 1610 nM.
Consider `CC(=O)O[C@@H]1CC[C@@]2(C)[C@@H](CC[C@]3(C)[C@@H]2C(=O)C=C2[C@@H]4[C@@H](C)[C@H](C)CC[C@]4(C)CC[C@]23C)[C@@]1(C)C(=O)NCc1ccccc1`, for which the EC50 in the data set on NIH3T3 turned out to be 28100 nM; in the data set on MCF7, 9800 nM; with A-375, 13700 nM; in the data set on HT-29 it was 20200 nM; in the data set on A2780, 10800 nM.
`CCN(CC)c1ccc2c(-c3ccccc3C(=O)N3CCCN(C(=O)[C@]4(C)[C@@H]5CC[C@]6(C)[C@H](C(=O)C=C7[C@@H]8[C@@H](C)[C@H](C)CC[C@]8(C)CC[C@]76C)[C@@]5(C)CC[C@H]4OC(C)=O)CC3)c3ccc(=[N+](CC)CC)cc-3oc2c1`: the 50% effective concentration (EC50) in the data set on NIH3T3 turned out to be 400 nM; in the data set on MCF7, 390 nM; in the data set with A-375, 510 nM; in the data set with HT-29, 500 nM; in the data set with A2780 it was 450 nM.
Consider `CCN(CC)c1ccc2c(-c3ccccc3C(=O)N3CCCN(C(=O)[C@@]4(C)CC[C@]5(C)CC[C@]6(C)C(=CC(=O)[C@@H]7[C@@]8(C)CC[C@H](OC(C)=O)C(C)(C)[C@@H]8CC[C@]76C)[C@@H]5C4)CC3)c3ccc(=[N+](CC)CC)cc-3oc2c1`, for which the concentration for a half-maximal effect (EC50) is 330 nM with NIH3T3; 220 nM with MCF7; 760 nM with A-375; 220 nM in the data set on SW-1736; 280 nM with HT-29; 220 nM in the data set with A2780.
Consider `CC(=O)O[C@H]1CC[C@]2(C)[C@H]3CC=C4[C@@H]5CC(C)(C)CC[C@]5(C(=O)N5CCCNCC5)CC[C@@]4(C)[C@]3(C)CC[C@H]2C1(C)C`, for which the EC50 in the data set on NIH3T3 was 1230 nM; in the data set on MCF7, 1500 nM; in the data set on A-375, 2300 nM; in the data set with SW-1736 it was 3250 nM; in the data set on HT-29, 1300 nM; in the data set on A2780, 2310 nM.
Take `CCN(CC)c1ccc2c(-c3ccccc3C(=O)O[C@@H]3CC[C@@]4(C)[C@@H](CC[C@]5(C)[C@@H]4C(=O)C=C4[C@@H]6[C@@H](C)[C@H](C)CC[C@]6(C)CC[C@]45C)[C@@]3(C)C(=O)OC)c3ccc(=[N+](CC)CC)cc-3oc2c1`: the EC50 in the data set on NIH3T3 was 190 nM; in the data set with MCF7 it was 230 nM; in the data set on A-375, 360 nM; in the data set with HT-29, 290 nM; in the data set with A2780 it was 300 nM.
On to `C[C@H]1[C@H](C)CC[C@]2(C)CC[C@]3(C)C(=CC(=O)[C@@H]4[C@@]5(C)CC[C@@H](O)[C@](C)(C(=O)OCc6ccccc6)[C@@H]5CC[C@]43C)[C@H]12`, for which the EC50 with NIH3T3 is over 30000 nM; with MCF7, 26400 nM; in the data set with A-375, 24800 nM; with SW-1736, 24800 nM; in the data set with HT-29, 28800 nM; in the data set with A2780, 30100 nM.
On to `CCN(CC)c1ccc2c(-c3ccccc3C(=O)O[C@H]3CC[C@@]4(C)[C@@H](CC[C@]5(C)[C@@H]4C(=O)C=C4[C@@H]6[C@@H](C)[C@H](C)CC[C@]6(C)CC[C@]45C)[C@@]3(C)C(=O)NCc3ccccc3)c3ccc(=[N+](CC)CC)cc-3oc2c1`, for which the EC50 with NIH3T3 was determined as 400 nM; in the data set on MCF7 it was 490 nM; in the data set on A-375, 590 nM; with HT-29 it was 550 nM; with A2780, 530 nM.
For `CC(=O)O[C@H]1CC[C@]2(C)[C@H]3CC=C4[C@@H]5[C@@H](C)[C@H](C)CC[C@]5(C(=O)N5CCCNCC5)CC[C@@]4(C)[C@]3(C)CC[C@H]2C1(C)C`, the EC50 was 1810 nM in the data set on NIH3T3; 1610 nM with MCF7; 1950 nM in the data set on A-375; 1880 nM in the data set on HT-29; 2210 nM with A2780.
As to `C[C@H]1[C@H](C)CC[C@]2(C)CC[C@]3(C)C(=CC(=O)[C@@H]4[C@@]5(C)CC[C@@H](O)[C@](C)(C(=O)NCc6ccccc6)[C@@H]5CC[C@]43C)[C@H]12`, the EC50 turned out to be 4900 nM with NIH3T3; 7300 nM with MCF7; 12800 nM in the data set on A-375; 10700 nM in the data set on HT-29; 10000 nM in the data set on A2780.
With `CC(=O)O[C@H]1CC[C@]2(C)[C@H]3C(=O)C=C4[C@@H]5C[C@@](C)(C(=O)N6CCCNCC6)CC[C@]5(C)CC[C@@]4(C)[C@]3(C)CC[C@H]2C1(C)C`, the EC50 with NIH3T3 was found to be 12300 nM; in the data set on MCF7, 10700 nM; in the data set on A-375, 18700 nM; with SW-1736 it was 18700 nM; with HT-29, 5110 nM; in the data set with A2780, 12000 nM.
Consider `CCN(CC)c1ccc2c(-c3ccccc3C(=O)N3CCCN(C(=O)[C@]45CC[C@@H](C)[C@H](C)[C@H]4C4=CC[C@@H]6[C@@]7(C)CC[C@H](OC(C)=O)C(C)(C)[C@@H]7CC[C@@]6(C)[C@]4(C)CC5)CC3)c3ccc(=[N+](CC)CC)cc-3oc2c1`, for which the EC50 in the data set on NIH3T3 was determined as 140 nM; with MCF7, 30 nM; with A-375, 40 nM; with SW-1736, 40 nM; in the data set with HT-29 it was 40 nM; with A2780, 20 nM.
As for `CCN(CC)c1ccc2c(-c3ccccc3C(=O)O[C@H]3CC[C@@]4(C)[C@@H](CC[C@]5(C)[C@@H]4C(=O)C=C4[C@@H]6[C@@H](C)[C@H](C)CC[C@]6(C)CC[C@]45C)[C@@]3(C)C(=O)OCc3ccccc3)c3ccc(=[N+](CC)CC)cc-3oc2c1`, the concentration for a half-maximal effect (EC50) turned out to be 1010 nM in the data set with NIH3T3; 1380 nM in the data set on MCF7; 1520 nM in the data set on A-375; 1710 nM in the data set with HT-29; 1320 nM in the data set on A2780.
As for `CCN(CC)c1ccc2c(-c3ccccc3C(=O)N3CCCN(C(=O)[C@]45CCC(C)(C)C[C@H]4C4=CC[C@@H]6[C@@]7(C)CC[C@H](OC(C)=O)C(C)(C)[C@@H]7CC[C@@]6(C)[C@]4(C)CC5)CC3)c3ccc(=[N+](CC)CC)cc-3oc2c1.[Cl-]`, the EC50 with NIH3T3 worked out at 170 nM; with MCF7 it was 30 nM; in the data set with A-375, 30 nM; with SW-1736 it was 30 nM; in the data set on HT-29 it was 40 nM; in the data set with A2780, 10 nM. The selectivity ratio in data set [1] worked out at 17. Moreover, the Drug uptake entry in data set [2] is “Active”.
As for `C=C(C)[C@@H]1CC[C@]2(C(=O)O)CC[C@]3(C)[C@H](CC[C@@H]4[C@@]5(C)CC[C@H](O)C(C)(C)[C@@H]5CC[C@]43C)[C@@H]12` [BETULINIC ACID], the results for the EC50 with A-375 and in the data set with SW-1736 were 17100 nM and 18300 nM, respectively.
